For 167 variants, yeast fitness results are on record in the RNAGym collection of RNA variant scans (doi:10.1126/science.aae0568).

B1: tRNA (parent)
chain: GUUCCGUUGGCGUAAUGGUAACGCGUCUCCCUCCUAAGGAGAAGACUGCGGGUUCGAGUCCCGUACGGAACG

Variants at the floor of the assay were thinned out. A value given as a limit tells only on which side of the number the result lay.

This series covers variants of B1. Kind of series: yeast fitness relative to wild type (ratio to wild type); higher = fitter; tRNA-Arg(CCU), competitive growth, 37 C, YPD. The essentials: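 The tRNA-Arg(CCU) gene variants were made by chemical synthesis with a 3% per-site mutation rate at 69 sites and inserted at the native genomic locus of Saccharomyces cerevisiae. After pooling, the strains were competed in YPD at 37°C for 24 hours in six parallel replicates. Gene amplicons from the start population and each end population were read by 100-nucleotide paired-end sequencing, and Darwinian fitness relative to wild type was taken from genotype frequency changes. Genotypes needed ≥ 100 starting reads, and estimates < 0.5 were set to 0.5.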
A14C U16A G41C G63C A65U: the yeast fitness amounted to 0.586. For the variant A14C C29A G48A G50A, the yeast fitness was not above 0.5. With A14G A36G G51C U59G the figure was not above 0.5; with A14C C30U G50C C66U, not above 0.5; with A14C G18A G50A G63C, not above 0.5. On to A14C G18A G44A U59C C66G, for which the yeast fitness is not above 0.5. With A14G A20C C31U C46G, the yeast fitness was not above 0.5.

A14G C24G C31U U47C C55A: the yeast fitness was not above 0.5. Take A14G C24A C34G G38C: the yeast fitness is not above 0.5. On to A14C C24U U35C, for which the yeast fitness was not above 0.5. In the case of A14C G52C C55G, the yeast fitness was 0.546. Consider A14G A15G C33G C34U A43C C49G, for which the yeast fitness was not above 0.5. A14C G25C A45G G48A: the yeast fitness was 0.534. On to A14G A36G, for which the yeast fitness is 0.8. Turning to A14C G25C G48A A69U, the yeast fitness came to 0.553. On to A14C G25C U47A, for which the yeast fitness is 0.608. Regarding A14G A40U, the yeast fitness stood at 0.904. Under A14G A40G stands 0.856; under A14G A40C, 1; under A14G A65G, 0.887. Turning to A14C G25C U47A C49U G63C, the yeast fitness is 0.561. Under A14C C34A A37G C62U stands not above 0.5; under A14G C22U C34U G51C G58A, not above 0.5. With A14C C27U A43C the figure was not above 0.5; with A14C C27U A43U, not above 0.5. Regarding A14G A20C A21U U28C, the yeast fitness was not above 0.5.

With A14G C22A C29G C30G G48U, the yeast fitness came to 0.618.

Regarding A14C U47A, the yeast fitness is 0.701.

For A14G A36U C46A, the yeast fitness is 0.576. For the variant A14G A21C A36C A43U C60A, the yeast fitness is 0.554. With A14C C34U A37G A69C the figure was not above 0.5; with A14G C24G A40G U53A G68C, not above 0.5.

Consider A14C U32G, for which the yeast fitness stood at 0.752. For the variant A14C C27G C33A A45U G67U, the yeast fitness was not above 0.5. For A14C C31G C62A G67U, the yeast fitness is not above 0.5.

Turning to A14C U28A A42U, the yeast fitness was not above 0.5.

Take A14C C27U C46U G52C: the yeast fitness was not above 0.5. In the case of A14C U19A G39C, the yeast fitness is not above 0.5. Regarding A14C C30U G68C, the yeast fitness was not above 0.5. For A14C C60A A65U, the yeast fitness is not above 0.5. In the case of A14G C22G C30A, the yeast fitness was determined as 0.528. Under A14G A15C G17A A69C A70G stands 0.562. Regarding A14G A21G C27U A45C G48C C61G, the yeast fitness is not above 0.5. On to A14C G18A C29G A42C, for which the yeast fitness was not above 0.5. Regarding A14G A43C G50A, the yeast fitness was 0.558. With A14C U35C A65G the figure was 0.525; with A14G A45U A69C, 0.748; with A14C U16C, 0.724. Turning to A14C U16G, the yeast fitness came out at 0.609.

For A14C U16A, the yeast fitness was 0.597. For A14G A37G C55G, the yeast fitness is not above 0.5. Under A14C C27G C60A A65U stands not above 0.5; under A14C C31U A70G, 0.612; under A14G A42C U54A, not above 0.5.

In the case of A14C C30A C33G C46U, the yeast fitness was not above 0.5. A14G A15G G68C: the yeast fitness was found to be 0.537. As for A14G C22G C29G G41C, the yeast fitness was not above 0.5. Take A14G A40G G41A A45U: the yeast fitness stood at 0.686. In the case of A14C G25A C29G A45U C62A A70C, the yeast fitness is not above 0.5. Consider A14G A15U A45U, for which the yeast fitness is not above 0.5. For the variant A14G A65G A70U, the yeast fitness stood at 0.566. In the case of A14G A20G C22G U59C A65U, the yeast fitness was not above 0.5. In the case of A14C U54C, the yeast fitness stood at 0.702. On to A14C U54G, for which the yeast fitness was not above 0.5. As for A14C U19C C66U, the yeast fitness is 0.722. In the case of A14C C27G C46G A57G A65G, the yeast fitness was not above 0.5.

As to A14C U19A C49U C62G G63A, the yeast fitness was not above 0.5. Consider A14C U16A C27G C55U, for which the yeast fitness stood at 0.539. With A14C G25C C27G C34U U35A G38A A70G, the yeast fitness is not above 0.5. For the variant A14C C29U G52A C55G, the yeast fitness was not above 0.5.

As to A14C C27G C46G A57C A70C, the yeast fitness was not above 0.5. Under A14C U16C A69U stands not above 0.5; under A14C C27U C31U C33A C55U, not above 0.5. Under A14C G25A C66U stands 0.541; under A14C U19C A20G G58A, not above 0.5; under A14G C24G A42C, 0.512. For A14G A15C U53G C60U, the yeast fitness is not above 0.5. A14C G23A C34A C49G: the yeast fitness is not above 0.5. Turning to A14C G68A, the yeast fitness turned out to be 0.712. Consider A14C C33G G44C U54G G58C, for which the yeast fitness was not above 0.5. A14C C31U A40G: the yeast fitness is not above 0.5.

Take A14C C30G G68U: the yeast fitness worked out at 0.567.

Take A14G C22U C46G C60G: the yeast fitness is not above 0.5. Under A14G A15U G25C stands not above 0.5; under A14G C24G A65C, not above 0.5. Consider A14C C31A, for which the yeast fitness was 0.669. In the case of A14C C31G, the yeast fitness was 0.502.

Consider A14G C22A C27A C29U A42C, for which the yeast fitness was not above 0.5. For A14G C22G C33U G58A C60A, the yeast fitness was determined as 0.51. Turning to A14G C22A A57U, the yeast fitness is not above 0.5. Under A14G A20U A36U G51C G52C stands not above 0.5.

In the case of A14G A21U G68C, the yeast fitness was not above 0.5. Under A14C G58A C61A C62G stands not above 0.5; under A14G A20C C22G C29U A69U, not above 0.5; under A14G A57G, 0.905. In the case of A14G A57U, the yeast fitness stood at 0.563. With A14C C61U A65C the figure was not above 0.5; with A14G A42C A43U U59A C62G A65U, not above 0.5; with A14C U28A, 0.618.

A14C C27G C30G G38C: the yeast fitness is not above 0.5. In the case of A14C G17U C22U C34U, the yeast fitness was not above 0.5. For A14C G17U C27U, the yeast fitness is 0.647. Under A14G C22U C29G C33G A37G stands not above 0.5; under A14G C24A G25A C31A, not above 0.5; under A14C C31U A40U A57G, 0.53. As for A14C G44A C66U, the yeast fitness was not above 0.5. As for A14C C30G C46U G48A U54G, the yeast fitness was not above 0.5. In the case of A14C U26G C29A A42C, the yeast fitness is not above 0.5. On to A14C G51A A69U A70G, for which the yeast fitness is not above 0.5. As for A14C C46G, the yeast fitness amounted to 0.953. With A14G A21U G41C the figure was not above 0.5.

For the variant A14G A40G G41A A45U U47C, the yeast fitness was not above 0.5. Under A14G A36G C66U stands 0.606. As for A14G A21C C34A U47C, the yeast fitness is not above 0.5. On to A14G A15U G68U, for which the yeast fitness was not above 0.5. A14C G17C A21G U32A C34U: the yeast fitness is not above 0.5. Turning to A14G C22A C27A C29U A42C A57U C60A, the yeast fitness is not above 0.5. As to A14C C29U G39C U54C, the yeast fitness was determined as 0.678. Consider A14C C62G A70G, for which the yeast fitness is 0.632. Take A14G C24G A36C A70C: the yeast fitness was not above 0.5.

Take A14G A40C C55A C66A: the yeast fitness is not above 0.5. With A14G A45C C66U, the yeast fitness came to 0.582. Take A14C U32G U64C: the yeast fitness stood at 0.532. With A14C C27G the figure was 0.574. Take A14C C49G G63A: the yeast fitness worked out at 0.593. With A14C C49G G63C the figure was 0.592.

For the variant A14C C62A, the yeast fitness stood at 0.65.

With A14C C60U C62U U64A, the yeast fitness is not above 0.5. For the variant A14C U35C A57U, the yeast fitness was not above 0.5. Under A14C C27G C33A A45U G63C A69G stands not above 0.5.

With A14C U19A A20C G51A U59C, the yeast fitness came to 0.645. As to A14C C30A A36G C62U G63A, the yeast fitness was not above 0.5. A14C U19A A45C A65G: the yeast fitness was not above 0.5. With A14C C49G U54C G63A the figure was not above 0.5; with A14G C24U, 0.784; with A14C C66A, 0.722.

As for A14C C66G, the yeast fitness turned out to be 0.558. With A14C C66U the figure was 0.657; with A14C C29G C30A C62A A69C, not above 0.5. With A14C C27A C31A A70U, the yeast fitness is not above 0.5. For the variant A14C C27G C61U A70G, the yeast fitness turned out to be 0.538. For the variant A14C G41A, the yeast fitness amounted to 0.553. A14C U19A A21C C34U G39A: the yeast fitness was found to be 0.62.

As to A14C G67U, the yeast fitness worked out at 0.678. With A14G A15U C30G, the yeast fitness was not above 0.5. On to A14G A15C, for which the yeast fitness was 0.733. With A14G A15G the figure was 0.917; with A14G A15G A37G A45U C66U, not above 0.5; with A14G A42U C55U U59C G63A A65C, not above 0.5. Regarding A14C U26C C29U A43G, the yeast fitness turned out to be 0.59. In the case of A14G A37U, the yeast fitness was determined as 0.584. Consider A14C G18A C30U C49A, for which the yeast fitness was not above 0.5. With A14C C33G the figure was 0.726; with A14C C49G, 0.542; with A14C C49A, 0.562. A14G A21G U53C A57C A69U: the yeast fitness is not above 0.5. As for A14C C31U G58A C62U, the yeast fitness was 0.609. Under A14G A42C G50C C66U stands not above 0.5; under A14C U28A G44A C55A, not above 0.5; under A14G A36C A69C, not above 0.5. Turning to A14G C24G G25C C27A A40C G51A, the yeast fitness was not above 0.5. On to A14G A15U G67U, for which the yeast fitness was not above 0.5. For A14C C30A A40U, the yeast fitness is not above 0.5. A14G C22U C49A: the yeast fitness is not above 0.5. For A14G A40G A43U G50C A69U, the yeast fitness was not above 0.5. As to A14C G18A A42G G44A C66G, the yeast fitness is not above 0.5. With A14C G18A the figure was 0.59.
